Screening results: PubChem BioAssay, several laboratories
HSF1 inhib = HSF1 inhibitors in luciferase reporter cells, primary screen, cell-based, NIH3T3, luminescence. 300,000 compounds, 0.77% hits. AID 2098, 2009. NIH3T3-HGL HSE-luciferase, MG132-induced, luminescence 8 h; stronger effect = lower value. activity change, negative = inhibition, % at 7.5 µM (by protocol);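 active = more than half of replicate wells show activity change below -50%, luminescence cut by over half; inconclusive = some wells, but at most half, below -50%; inactive = no replicate well below -50%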;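 also: luciferase reports HSF-1 transcriptional activity via heat shock element; 0% = median of DMSO wells and -100% = zero luminescence signal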
AHR activator = AHR activators, primary screen, cell-based, luminescence, luciferase reporter, human | Aryl hydrocarbon receptor (Homo sapiens), P35869 | AHR-responsive luciferase reporter cells | activation, % at 5 µM | 320,000 compounds, 2.5% hits | AID 2796, 2010; in the data active = activation above about 47%;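 also: 0% = vehicle wells and 100% = reference agonist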
Target sequence (P35869 whole entry, looked up): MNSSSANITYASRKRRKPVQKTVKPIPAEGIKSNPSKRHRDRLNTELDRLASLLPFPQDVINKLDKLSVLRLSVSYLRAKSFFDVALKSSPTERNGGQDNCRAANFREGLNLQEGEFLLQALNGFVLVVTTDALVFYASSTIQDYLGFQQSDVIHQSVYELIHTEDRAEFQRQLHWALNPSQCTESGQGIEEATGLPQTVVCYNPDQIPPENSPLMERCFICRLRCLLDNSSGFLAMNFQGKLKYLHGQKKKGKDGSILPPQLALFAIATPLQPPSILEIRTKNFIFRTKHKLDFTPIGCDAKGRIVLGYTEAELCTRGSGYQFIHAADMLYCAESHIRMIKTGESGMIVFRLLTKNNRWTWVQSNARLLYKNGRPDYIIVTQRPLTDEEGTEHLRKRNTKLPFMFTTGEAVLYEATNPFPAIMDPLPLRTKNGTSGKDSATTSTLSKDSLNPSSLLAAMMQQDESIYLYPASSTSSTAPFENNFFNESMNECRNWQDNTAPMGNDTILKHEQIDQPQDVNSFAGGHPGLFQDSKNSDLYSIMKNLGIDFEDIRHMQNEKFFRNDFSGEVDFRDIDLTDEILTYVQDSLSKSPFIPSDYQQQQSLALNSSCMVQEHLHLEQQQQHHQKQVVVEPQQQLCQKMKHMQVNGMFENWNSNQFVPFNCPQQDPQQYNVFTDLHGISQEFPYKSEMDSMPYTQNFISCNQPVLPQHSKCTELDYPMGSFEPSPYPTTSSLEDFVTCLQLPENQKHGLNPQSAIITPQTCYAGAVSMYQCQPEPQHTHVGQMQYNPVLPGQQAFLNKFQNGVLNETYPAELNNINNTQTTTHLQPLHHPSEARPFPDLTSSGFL
STAT3 activator = IL-6 driven STAT3 reporter potentiators, primary screen, U3A cells, luciferase, luminescence, MLSCN library; activation (% of control), % at 5.6 µM; IL-6 STAT3-luciferase reporter; 100% = signal with IL-6 EC80 alone; 190,000 compounds, 0.91% hits;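 active = activation above the screen-wide mean of compound activation plus 3 SD, cut at about 130% in these data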;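 also: 0% = background luminescence of wells with medium and substrate only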
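Test system: Human STAT1-deficient U3A cells with stable STAT3-luciferase reporter | Also added: Interleukin-6, 33 ng/mL | Timing: Compound pre-incubation 1 h before IL-6, then 6 h stimulation at 37 °C | Technique: Luciferase reporter luminescence | Read-out: Percent of IL-6-only median luminescence | Benchmarks: IL-6-only wells as 100% reference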
PolyA inhibitor = polyadenylation inhibitors in yeast reporter cells, primary screen, luminescence, S. cerevisiae. S. cerevisiae SKY197-pL101 polyadenylation reporter, beta-gal luminescence; efflux-impaired pdr1/pdr3 knockout yeast; score 100 = 6 SD above DMSO. AID 1875, 2009. activity score, % at 12 µM. 300,000 compounds, 0.02% hits;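 active = lowest replicate activity score at least 50, where 100 means six control SD above control mean; inconclusive = lowest score under 50 but half or more replicates reach 50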;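 also: yeast exposed to compound for 9 h at 30 °C; higher score means more reporter readthrough which indicates perturbed polyadenylation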
Hsp70 act = Hsp70 transcriptional activators, primary screen, cell-based, HeLa, Hsp70 promoter luciferase, luminescence, 10 µM | activation, % at 10 µM | 200,000 compounds, 0.04% hits | HeLa Hsp70 promoter luciferase reporter; scaled: vehicle 0, proteasome-inhibitor control 100%;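 active = activation above the mean across all tested compounds plus 3 SD, cutoff set per campaign, cut at about 5.5% in these data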;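 also: 100% = MG132 at 30 µM as the positive control and 0% = DMSO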
PERK inh = block of dimerizer-induced PERK translation repression, primary screen, PERK inhibitor project, CHO PERK-DD cells, SEAP luminescence, HTS; Eukaryotic translation initiation factor 2-alpha kinase 3 (Homo sapiens), Q9NZJ5; 220,000 compounds, 0.17% hits; CHO PERK-DD fusion, SEAP luminescence translation reporter; inhibition, % at 5.6 µM;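 active = inhibition above the mean inhibition of all tested compounds plus 3 SD, set separately per screening campaign, cut at about 2.9% in these data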;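 also: PERK kinase domain activated by AP20187 dimerizer at 100 nM; 0% = DMSO with dimerizer and 100% = rapamycin at 8.4 µM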
The depositor's hits bear a star; u = inconclusive; x = no result shown. Most compounds without a hit are left out; they make up all but 3.6% or so of the library.

SMILES	HSF1 inhib	AHR activator	STAT3 activator	PolyA inhibitor	Hsp70 act	PERK inh
CN(C)c1ccccc1C(=O)N1CCCC(C(=O)c2ccc3ccccc3c2)C1 (configuration not stated)	15	3	93	-9	0	1
N#Cc1cnn2c(C(F)(F)F)cc(-c3ccccc3)nc12	-6	60*	x	-1	x	x
COc1ccc(OC)c(NC(=O)Nc2ccc3[nH]ccc3c2)c1	0	38	x	-11	x	x
CN(C)C(=O)CSc1nnc2sc3ccccc3n12	8	57*	115	6	0	0
COn1c(=O)c(-c2ccc(Cl)cc2)[n+]([O-])c2ccccc21	-4	72*	94	-9	0	0
COc1cccc(/C=N/Nc2snc(SC)c2C#N)c1O	28	39	68	-10	0	0
CSCCC(NC(=O)c1ccccc1Cl)C(=O)Nc1ccc(C)c(S(=O)(=O)N2CCOCC2)c1 (configuration not stated)	3	3	x	-5	x	x
O=C(OCC(=O)N1CCOCC1)c1ccc(Br)cc1	9	0	x	-2	x	x
O=CNc1ccccc1	x	0	x	x	x	x
C[C@H](O)c1[nH]c2cc(F)ccc2c1[C@H](C)O	-2	17	x	7	x	x
O=C(CN(c1ccc(F)cc1)S(=O)(=O)c1ccccc1)N1CCOCC1	0	3	x	1	x	x
CCCCCCCn1c(C)nnc1-c1cnn(C)c1N	11	70*	94	-3	0	0
CCN(CC)CCCNC(=O)C1CCC(CNS(=O)(=O)c2ccc(Cl)cc2)CC1 (configuration not stated)	-67*	0	x	-4	x	x
Nc1cccc(CCc2nc3cc4ccccc4cc3[nH]2)c1	12	62*	112	4	0	1
COc1ccc(-c2cc(-c3ccccc3O)[nH]n2)cc1	37	26	86	-7	0	0
CC1(CC(=O)N/N=C/c2cc(Br)c(O)cc2O)OCCO1	-5	3	104	-2	0	1
Cc1ccc(Cn2c(Sc3nccc(C)n3)nc3c2c(=O)[nH]c(=O)n3C)cc1	8	1	102	1	0	0
O=C1C=C(Nc2ccccc2C(=O)O)c2ccccc2C1=O	64	52*	x	26	x	0
COc1cc(C(=O)Nc2cccc(-c3cn4cccnc4n3)c2)cc(OC)c1OC	4	5	92	14	0	0
Cc1cccc(N/C(N)=N/c2nc(C(F)(F)F)cc(C(F)(F)F)n2)c1	-6	69*	89	22	0	1
COc1ccc(C(=O)Nn2c(SCC(=O)N3CCC(C)CC3)nc3ccccc3c2=O)cc1	-66*	3	31	-2	0	-1
c1coc(-c2nnc(SCc3nc4ccccc4[nH]3)o2)c1	-27	49*	105	1	0	0
COc1ccc(C(=O)O/N=C(\C)c2nccs2)cc1	-4	0	99	-22	0	0
Cc1nc2ccccc2nc1N/N=C/c1ccc(O)cc1	-9	76*	x	-1	x	1
Nc1nc(NC(=O)C(Cl)(Cl)Cl)nn1-c1ccccc1	-77*	1	96	28	0	-1
Cc1cccc(NC(=O)Nc2ccc(C)c(C)c2)n1	14	43	135*	-8	0	-1
O=C(NN(CC(O)COc1ccccc1)CC(O)COc1ccccc1)c1ccccc1 (configuration not stated)	-3	-1	x	-3	x	0
CSc1cccc(-n2cc(-c3ccc4c(c3)OCO4)[nH]c2=O)c1	12	51*	132	-13	1	1
Cc1ccc(C)c(N(C)C(=O)c2cc3c(=O)[nH]c4ccc(C)cc4c3s2)c1	10	21	x	-7	x	-1
CC(=O)c1ccc(C(=O)N2CCc3c([nH]c4ccccc34)C2c2cccc(C)n2)s1 (configuration not stated)	32	11	x	-5	x	-2
